From PubChem
IMP-1 inhibitor = IMP-1 metallo-beta-lactamase inhibitors, primary screen, biochemical, epi-absorbance readout, Pseudomonas aeruginosa enzyme. metallo-beta-lactamase IMP-1 (Pseudomonas aeruginosa). purified IMP-1, nitrocefin hydrolysis, epi-absorbance fluorescence. inhibition, % at 5.6 µM. 0.45% of 290,000 active. AID 1556, 2009;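 active means inhibition above the mean plus 3 SD of all compounds in the same screening run, cut at about 4.5% in these data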;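 further: 0% = IMP-1 with DMSO and 100% = DMSO wells lacking enzyme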
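System: Purified recombinant IMP-1 metallo-beta-lactamase enzyme | Measured by: Fluorescence quenching readout, ex 480/em 530 nm | Replication: Singlicate | Incubation: 15 min preincubation plus 25 min reaction at 25 °C | Evaluation: Percent inhibition from optical density relative to buffer-blank wells | Benchmarks: DMSO with and without IMP-1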
PABP1 MLLE inh = inhibitors of PABP1 MLLE–PAM2 peptide binding, primary screen, biochemical, fluorescence polarization, FITC-PAM2, GST-MLLE. Polyadenylate-binding protein 1 (Homo sapiens), P11940. 0.36% of 360,000 active. inhibition, % at 20 µM. AID 588489, 2011; in the data active means inhibition above about 35%, passing the limit was not always enough;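 further: plate controls were DMSO wells with GST-MLLE for no effect and wells lacking GST-MLLE protein for full effect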
eIF4H FP inh = human eIF4H binding inhibitors, primary screen, translation initiation inhibitor project, biochemical, uHTS, fluorescence polarization | eIF4H fluorescence polarization binding assay | inhibition, % at 35 µM | 0.94% of 290,000 active | AID 2012, 2009;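 further: calls also rest on retests at 20 µM and on dose response follow-up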
VIM-2 inh = VIM-2 metallo-beta-lactamase inhibitors, primary screen, biochemical, epi-absorbance readout, Pseudomonas aeruginosa enzyme | 0.89% of 290,000 active | inhibition, % at 5.6 µM | purified VIM-2, nitrocefin hydrolysis, epi-absorbance fluorescence;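 active means inhibition above the mean of all tested compounds plus 3 SD, cutoff set per screening run, cut at about 7.5% in these data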;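 further: red hydrolysis product quenches plate fluorescence so inhibitors raise well fluorescence; 0% = enzyme with DMSO and 100% = DMSO without enzyme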
PABP polyA inh = PABP poly(A) RNA binding inhibitors, primary screen, biochemical, fluorescence polarization, uHTS; AID 2014, 2009; Polyadenylate-binding protein 1 (Homo sapiens), P11940; calls only at 35 µM; 1% of 290,000 active;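 further: calls also rest on retests at 20 µM and on dose response follow-up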
* hit, by the source's call. Sampled rows, rich in hits. Any-hit rate of the full collection: about 2.2%. Unless noted, how the calls were made is not given here.

What do the screens show for `COc1ccc(CN2CCN(Cc3c[nH]c4ccccc34)CC2CCO)cc1C` (stereo unspecified)?
IMP-1 inhibitor: -1.9; PABP1 MLLE inh: 5.3; eIF4H FP inh: -3.2; VIM-2 inh: -2.4; PABP polyA inh: inactive

What do the screens show for `CN(C(=O)c1ccc(NC(=O)Cc2ccc(NC(=O)C3CCCN(C(=O)C4CCC4)C3)cc2)cc1)C1CC1` (stereo unspecified)?
PABP1 MLLE inh: -1.9

What do the screens show for `c1cn2c(-c3ccc(N4CCOCC4)cc3)cncc2n1`?
PABP1 MLLE inh: -17.8

What do the screens show for `COc1ccc(Nc2nc(N)nc(CSc3nccn3C)n2)cc1`?
IMP-1 inhibitor: -4.5; PABP1 MLLE inh: 15.2; eIF4H FP inh: 89.8*; VIM-2 inh: -2.0; PABP polyA inh: inactive

Results for O=C(Nc1ccccc1F)NC1CCN(Cc2nnnn2Cc2ccc(F)cc2)CC1 ?
IMP-1 inhibitor: -2.2; PABP1 MLLE inh: 4.6; eIF4H FP inh: 6.0; VIM-2 inh: 0.9; PABP polyA inh: inactive

Results for COc1ccc(/C=C(\C#N)c2nc3ccc(C)cc3[nH]2)cc1Oc1ccc(C(F)(F)F)cc1[N+](=O)[O-] ?
IMP-1 inhibitor: -1.2; PABP1 MLLE inh: -8.7; eIF4H FP inh: 44.6; VIM-2 inh: -2.4; PABP polyA inh: inactive

How did O=C(/C=C/c1ccc(F)cc1)c1cc(Br)ccc1O do in these assays?
IMP-1 inhibitor: -3.8; PABP1 MLLE inh: 0.3; eIF4H FP inh: -6.2; VIM-2 inh: -2.8; PABP polyA inh: inactive

How did COc1ccc(C(C)(C)C)cc1NC(=S)NCCN1CCOCC1 do in these assays?
IMP-1 inhibitor: -0.7; PABP1 MLLE inh: 5.3; eIF4H FP inh: -1.7; VIM-2 inh: 0.6; PABP polyA inh: active

What do the screens show for `NC(=O)SCC(=O)Nc1ccc(Cl)c(Cl)c1`?
IMP-1 inhibitor: -2.4; PABP1 MLLE inh: 41.1*; eIF4H FP inh: 5.7; VIM-2 inh: -1.6; PABP polyA inh: inactive

Results for NS(=O)(=O)c1ccc(NCc2cnc3ccccc3n2)cc1 ?
PABP1 MLLE inh: -3.3

What do the screens show for `N#C/C(=C(/O)CCl)c1nc2c(s1)CCc1ccccc1-2`?
IMP-1 inhibitor: -4.8; PABP1 MLLE inh: -38.2; eIF4H FP inh: -2.4; VIM-2 inh: 1.3; PABP polyA inh: inactive

How did COc1ccc(N2CCN(c3cc(C)c4ccc(O)cc4n3)CC2)cc1 do in these assays?
IMP-1 inhibitor: -1.0; PABP1 MLLE inh: 6.3; eIF4H FP inh: 5.6; VIM-2 inh: -0.9; PABP polyA inh: inactive

What do the screens show for `CCCCN(C(=O)c1cccc(S(=O)(=O)N2CCOCC2)c1)c1c(N)n(CCC)c(=O)[nH]c1=O`?
IMP-1 inhibitor: -0.6; PABP1 MLLE inh: -4.0; eIF4H FP inh: 12.9; VIM-2 inh: 0.0; PABP polyA inh: active

Results for CCN(CC)c1ccc(/C=C/C(=O)C2C(=O)C=C(C)OC2=O)cc1 (stereo unspecified) ?
IMP-1 inhibitor: 7.4*; PABP1 MLLE inh: inactive; eIF4H FP inh: inconclusive; VIM-2 inh: 7.0; PABP polyA inh: inactive

How did Cc1cc(N2CCCC2)c(F)cc1/C=C\[N+](=O)[O-] do in these assays?
IMP-1 inhibitor: 2.7; PABP1 MLLE inh: -113.0; eIF4H FP inh: 58.4; VIM-2 inh: 4.9; PABP polyA inh: active

What do the screens show for `CCCc1nnc(NC(=O)c2cccc(OC)c2)s1`?
IMP-1 inhibitor: 0.8; PABP1 MLLE inh: 5.3; eIF4H FP inh: 6.5; VIM-2 inh: 0.3; PABP polyA inh: inactive
